{"data": "Experimental data pooled from the literature", "target": "Serine/threonine-protein kinase 26 (STK26, Homo sapiens, UniProt Q9P289)", "note": "Protocols differ between the studies behind these lines."}
{"Structure (SMILES)": "O=C(c1ccc(Nc2ncc(Cl)c(-c3ccc(Cl)s3)n2)cc1)N1CCC(N2CCCC2)CC1", "read-out": "binding", "technique": "competition with immobilised ligand", "tested at": "1 µM", "remaining binding [%]": 30}
{"Structure (SMILES)": "CN1CCN(c2ccc(Nc3nccc(-c4cccc([N+](=O)[O-])c4)n3)cc2C(F)(F)F)CC1", "read-out": "binding", "tested at": "10 µM", "remaining binding [%]": 33}
{"Structure (SMILES)": "C=CC(=O)N1CCC(C(=O)NCC(=O)N2CCN(c3nc(-c4cnc(N)nc4C(F)F)nc(N4CCOCC4)n3)CC2)CC1", "read-out": "binding", "technique": "competition with immobilised ligand", "tested at": "1 µM", "remaining binding [%]": 100}
{"Structure (SMILES)": "Nc1ncc2c(n1)-c1c([nH]c3ccc(C#CC4CC4)cc13)CCCC2", "read-out": "binding", "technique": "competition with immobilised ligand", "tested at": "1 µM", "remaining binding [%]": 99}
{"Structure (SMILES)": "O=C(NCC1CCOCC1)c1n[nH]cc1NC(=O)c1c(F)cccc1F", "read-out": "binding", "technique": "competition with immobilised ligand", "tested at": "1 µM", "remaining binding [%]": 77}
{"Structure (SMILES)": "Cc1cnc(Nc2ccc(C(=O)N3CCC(N4CCCC4)CC3)cc2)nc1-c1cc2ccccc2s1", "read-out": "binding", "technique": "competition with immobilised ligand", "tested at": "1 µM", "remaining binding [%]": 77}
{"Structure (SMILES)": "CN([C@@H]1CCc2c(CC(=O)O)c3ccccc3n2C1)S(=O)(=O)c1ccc(F)cc1", "read-out": "cell-free assay", "technique": "competition with immobilised ligand", "tested at": "1 µM", "remaining binding [%]": 79}
{"Structure (SMILES)": "CNC(=O)[C@@H]1CC[C@@H](n2c(-c3ccc4cnccc4c3)nc3ccc(C(=O)NCc4cccc(C(N)=O)c4)cc32)C1", "read-out": "binding", "technique": "competition with immobilised ligand", "tested at": "1 µM", "remaining binding [%]": 100}
{"Structure (SMILES)": "O=C(Nc1cccnn1)N1CCC(=Cc2cccc(Oc3ccc(C(F)(F)F)cn3)c2)CC1", "read-out": "cell-free assay", "technique": "competition with immobilised ligand", "tested at": "1 µM", "remaining binding [%]": 100}
{"Structure (SMILES)": "C[C@@H](c1ccc(-n2cnc3c(N)ncnc32)cc1)N1CCc2nn(C)c(Cc3ccccc3)c2C1=O", "read-out": "binding", "technique": "competition with immobilised ligand", "tested at": "0.1 µM", "remaining binding [%]": 88}
{"Structure (SMILES)": "CS(=O)(=O)N1CCCC(NC(=O)[C@H](CCC2CCCCC2)NC(=O)c2ccc(CNC(=O)c3cnc4ccccn34)cc2)C1 (some centres unmarked)", "read-out": "cell-free assay", "technique": "competition with immobilised ligand", "tested at": "0.1 µM", "remaining binding [%]": 100}
{"Structure (SMILES)": "COc1cnc(Nc2cccc(S(N)(=O)=O)c2)nc1N1CCN(c2ccccc2)CC1", "read-out": "binding", "technique": "competition with immobilised ligand", "tested at": "1 µM", "remaining binding [%]": 78}
{"Structure (SMILES)": "NS(=O)(=O)c1cc(NC(=O)C2(c3ccccc3Cl)CC2)ccc1Oc1cccc(Cl)c1", "read-out": "cell-free assay", "technique": "competition with immobilised ligand", "tested at": "1 µM", "remaining binding [%]": 100}
{"Structure (SMILES)": "O=C(c1ccc(Nc2ncc(Cl)c(-c3cc4ccccc4s3)n2)cc1)N1CCC(N2CCCC2)CC1", "read-out": "binding", "technique": "competition with immobilised ligand", "tested at": "1 µM", "remaining binding [%]": 66}
